Pf Dd2 inh = P. falciparum Dd2 growth inhibition; 2.3% of 94,000 active; SYBR Green, 72 h; active compounds read low; activity change, % at 10 µM; in the data active means activity change below about -80%; inconclusive means no clear call, values can overlap the other calls
IDH1 mut inh = IDH1 R132H (human) inhibition; IDH1 R132H reductase, diaphorase/resazurin fluorescence, 60 min; inhibition, % at 10 µM; 0.18% of 70,000 active; AID 624101; in the data active means inhibition above about 34%; inconclusive means no clear call, values can overlap the other calls; inactive means below about 11%
T cruzi growth-1 = inhibitors of T. cruzi proliferation; T. cruzi beta-gal in NIH3T3, GalScreen luminescence, 90 h; 5.9% of 77,000 active; AID 624255; inhibition, % at 8.34 µM;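 active means mean inhibition above about 93%, with at least 55% of replicates each passing it, limit read from the data, passing the limit was not always enough; inconclusive means only one of those two conditions holds; inactive means neither condition holds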
KDM4C inh = blocks human GASC-1 (KDM4C) demethylase activity | GST-KDM4C 2-372, H3K9me3 peptide, LANCE TR-FRET | inhibition, % at 12.5 µM | Q9H3R0 | 0.15% of 96,000 active;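 active means mean replicate inhibition above about 25%, with at least 55% of replicates also reaching it, limit read from the data, passing the limit was not always enough; inconclusive means only one of those two conditions met; inactive means neither condition met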
Target sequence (Q9H3R0 2-372 limits assumed): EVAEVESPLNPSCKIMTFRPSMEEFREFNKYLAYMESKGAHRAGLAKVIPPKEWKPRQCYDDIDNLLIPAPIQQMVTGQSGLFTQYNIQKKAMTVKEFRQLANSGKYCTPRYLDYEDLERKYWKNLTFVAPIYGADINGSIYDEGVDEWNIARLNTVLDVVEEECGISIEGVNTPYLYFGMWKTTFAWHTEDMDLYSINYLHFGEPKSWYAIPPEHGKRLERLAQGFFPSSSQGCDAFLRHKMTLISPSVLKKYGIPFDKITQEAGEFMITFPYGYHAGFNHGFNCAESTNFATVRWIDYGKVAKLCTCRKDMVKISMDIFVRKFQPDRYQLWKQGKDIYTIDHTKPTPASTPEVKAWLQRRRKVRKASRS
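Material: GST-tagged GASC-1 (JMJD2C) catalytic fragment, aa 2-372. Input: enzyme final amount 10 nM. Medium: HEPES buffer, pH 7.5, plus ascorbate. Reagent: H3K9me3 peptide substrate, Fe(II), 2-oxoglutarate. Doses: single dose. Times: reaction 30 min RT, detection step 1 h RT. Measured by: LANCE TR-FRET. Evaluation: Fall in 671/618 emission ratio as inhibition.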
T cruzi growth-2 = blocks T. cruzi growth in NIH3T3 host cells | T. cruzi beta-gal in NIH3T3, GalScreen luminescence, 90 h | shares compounds with T cruzi growth-1 | AID 651739 | inhibition, % at 8.35 µM | 72% of 5,600 active;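 active means mean replicate inhibition above about 95% and at least 55% of replicates individually reaching it, limit read from the data; inconclusive means only one of the two criteria is met; inactive means neither criterion is met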
T cruzi growth-3 = inhibitors of T. cruzi proliferation | shares compounds with T cruzi growth-1 | T. cruzi beta-gal in NIH3T3, GalScreen luminescence, 90 h | inhibition, % at 2.09 µM | 21% of 5,600 active | AID 651740;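 active means mean inhibition above about 95%, with at least 55% of replicates also reaching it, limit read from the data; inconclusive means meets just one of the two conditions; inactive means meets neither condition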
NIH3T3 tox = cytotoxicity in mouse NIH/3T3 fibroblasts; shares compounds with T cruzi growth-1; NIH/3T3 viability, CellTiter-Glo ATP luminescence, 90 h; cytotoxicity (signal decrease), % at 8.35 µM; 14% of 5,600 active;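 active means mean signal decrease across replicates above about 35% based on untreated-well scatter, with enough replicates individually passing, limit read from the data; inconclusive means no rule stated though some were filed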
3T3 cytotox 2 = cytotoxicity in mouse NIH/3T3 fibroblasts; inhibition, % at 24.9 µM; shares compounds with T cruzi growth-1; NIH/3T3 viability, CellTiter-Glo ATP luminescence, 90 h; 56% of 5,600 active;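 active means mean loss of cell viability signal at or above a set limit, and enough replicates individually reaching it; inconclusive means meets only the mean limit or only the replicate share; inactive means meets neither condition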
Hits are given with their value; n = inactive; u = inconclusive; x = no result given. Compounds with a hit are over-represented: about 5.8% of the library has one in this group of screens.

SMILES	Pf Dd2 inh	IDH1 mut inh	T cruzi growth-1	KDM4C inh	T cruzi growth-2	T cruzi growth-3	NIH3T3 tox	3T3 cytotox 2
C/C=C/c1ccc([C@@H]2[C@@H](CO)N(c3ncc(CC)s3)[C@H]2C#N)cc1	n	x	99	n	n	n	n	n
C[C@@H]1CN([C@@H](C)CO)C(=O)Cc2cc(NC(=O)CCN3CCOCC3)ccc2O[C@H]1CN(C)C(=O)Nc1ccccc1	n	n	n	n	x	x	x	x
CCC(=O)N[C@@H]1C=C[C@H](CC(=O)NCC2CCCCC2)O[C@@H]1CO	n	n	n	n	x	x	x	x
CO[C@H]1CN(C)C(=O)c2cc(NC(=O)c3cccc(F)c3)ccc2OC[C@@H](C)N(C(C)=O)C[C@@H]1C	x	n	n	n	x	x	x	x
COc1ccc(S(=O)(=O)Nc2ccc3c(c2)C(=O)N([C@@H](C)CO)C[C@@H](C)[C@@H](CN(C)C(=O)C2CCCCC2)OCCCC[C@H](C)O3)cc1	n	n	n	n	x	x	x	x
C[C@H](CO)N1C[C@H](C)[C@H](CN(C)C(=O)Nc2ccccc2)Oc2c(NC(=O)c3ccc(-c4nccs4)cc3)cccc2C1=O	n	n	n	n	x	x	x	x
CCc1csc(N2[C@H](CO)[C@@H](c3ccc(-c4cccc(F)c4)cc3)[C@@H]2C#N)n1	n	x	n	n	x	x	x	x
O=C(Cc1ccccc1)N1CC[C@H]2[C@H](CO)Nc3ccc(C#Cc4ccccc4)cc3[C@H]21	n	x	119.4	n	104.6	n	n	74.7
C/C=C/c1cccc(-c2nc(C(=O)NCCC)cc3c2[C@H](CCO)N([S@@](=O)C(C)(C)C)C3)c1	n	x	x	n	x	x	x	x
C[C@@H]1CCCCO[C@H](CN(C)C(=O)c2ccncc2)[C@@H](C)CN([C@@H](C)CO)C(=O)c2cc(NC(=O)c3ccncc3)ccc2O1	n	n	101.0	n	n	n	n	n
COCC(=O)Nc1ccc2c(c1)C(=O)N(C)[C@@H]1CC[C@@H](CC(=O)NCCc3ccccc3)O[C@H]1CO2	n	x	n	n	x	x	x	x
C[C@@H]1CN([C@H](C)CO)C(=O)c2cc(NC(=O)Nc3ccc(C(F)(F)F)cc3)ccc2O[C@@H](C)CCCCO[C@H]1CN(C)C(=O)c1ccccc1	n	x	u	n	103.2	112.8	n	n
C[C@@H]1CCCCO[C@H](CN(C)CC2CCCCC2)[C@@H](C)CN([C@H](C)CO)C(=O)c2cc(NC(=O)Nc3ccc4c(c3)OCO4)ccc2O1	n	x	97	n	109	112	n	83
O=C(Cc1ccncc1)Nc1ccc2c(c1)[C@H]1C[C@@H](CC(=O)N3CCOCC3)O[C@@H](CO)[C@H]1O2	n	n	n	n	x	x	x	x
CN(C)CC(=O)N1[C@H](C(=O)NC2CCCC2)[C@@H](CO)[C@@H]2Cn3c(ccc(-c4ccc(F)cc4)c3=O)[C@@H]21	n	x	105	n	n	n	n	n
CC(C)CC#Cc1ccc2c(c1)O[C@@H](CN(C)Cc1ccccc1)[C@@H](C)CN([C@@H](C)CO)S2(=O)=O	n	n	125	n	96	110	n	106
C[C@H]1CN([C@@H](C)CO)S(=O)(=O)c2ccc(-c3ccc(C#N)cc3)cc2O[C@H]1CN(C)C(=O)Nc1cc(F)ccc1F	n	n	122.1	n	102.2	n	n	83.5
Cc1noc(C)c1NC(=O)Nc1ccc2c(c1)C(=O)N([C@H](C)CO)C[C@H](C)[C@@H](CN(C)C)OCCCC[C@@H](C)O2	n	n	n	n	x	x	x	x
C[C@@H]1O[C@H]2Oc3c(-c4ccc(O)cc4)oc4cc(O)c(c(O)c4c3=O)-c3cc(ccc3O)/C=C\C(=O)OC[C@H]3O[C@@H](O[C@H]([C@H]1O)[C@H]2O)[C@H](O)[C@@H](O)[C@@H]3O	x	n	x	x	x	x	x	x
C[C@@H]1CN([C@@H](C)CO)C(=O)c2cc(-c3cccc(F)c3)cnc2O[C@@H]1CN(C)C(=O)C1CC1	n	n	n	n	x	x	x	x
COc1cccc(C#Cc2ccc([C@@H]3[C@H](CO)N4C(=O)CN(C(=O)C5CC5)C[C@@H]34)cc2)c1	n	x	x	n	x	x	x	x
COCC(=O)N(C)C[C@@H]1Oc2ncc(C#C[C@@H](C)O)cc2C(=O)N([C@@H](C)CO)C[C@@H]1C	x	x	n	n	x	x	x	x
CCCC#Cc1ccc([C@H]2[C@@H](CO)N3CCCCN(S(=O)(=O)c4ccccc4C)C[C@@H]23)cc1	n	x	108	n	100	n	n	n
N#C[C@@H]1[C@@H](c2ccc(/C=C/c3ccccc3)cc2)[C@@H](CO)N1C(=O)C1CCCCC1	n	x	102.3	n	u	n	n	n
C[C@H]1CN([C@@H](C)CO)C(=O)c2cc(NC(=O)Nc3ccc4c(c3)OCO4)ccc2O[C@H]1CN(C)Cc1ccc(Oc2ccccc2)cc1	n	n	116.8	n	109.3	n	n	41.0
SMILES	Pf Dd2 inh	IDH1 mut inh	T cruzi growth-1	KDM4C inh	T cruzi growth-2	T cruzi growth-3	NIH3T3 tox	3T3 cytotox 2
Cc1noc(C)c1NC(=O)Nc1ccc2c(c1)C(=O)N(C)[C@H]1CC[C@@H](CC(=O)N[C@H]3CCN(Cc4ccccc4)C3)O[C@@H]1CO2	n	x	104.4	n	n	n	n	n
C[C@@H]1CCCCO[C@H](CN(C)C(=O)NC2CCCCC2)[C@H](C)CN([C@H](C)CO)C(=O)c2cc(NC(=O)Cc3ccccc3)ccc2O1	x	n	x	n	x	x	x	x
N#C[C@H]1[C@@H](c2ccc(C#Cc3cccc(F)c3)cc2)[C@H](CO)N1C(=O)C1CC1	n	x	98	n	100	100	39	95
COc1ccc(S(=O)(=O)Nc2ccc3c(c2)C(=O)N([C@@H](C)CO)C[C@H](C)[C@@H](CN(C)C(=O)Nc2ccccc2)OCCCC[C@H](C)O3)cc1	n	x	n	n	x	x	x	x
Cc1noc(C)c1S(=O)(=O)N(C)C[C@H]1OCCCC[C@H](C)Oc2ccc(NS(=O)(=O)c3ccc(Cl)cc3)cc2C(=O)N([C@H](C)CO)C[C@@H]1C	n	n	n	n	x	x	x	x
O=C(Nc1cccc(F)c1)N1CCCCN2[C@H](CO)[C@H](c3ccc(-c4ccncc4)cc3)[C@@H]2C1	n	x	108	n	100	n	n	n
C[C@H]1CN([C@@H](C)CO)S(=O)(=O)c2ccc(C#CCN(C)C)cc2O[C@H]1CN(C)C(=O)C1CCC1	n	n	105	n	102	n	n	n
C[C@H](CO)N1C[C@H](C)[C@@H](CN(C)Cc2ccc3c(c2)OCO3)Oc2ccc(N(C)C)cc2CC1=O	n	n	133	n	105	n	n	31
Cc1ccc(S(=O)(=O)N(C)C[C@H]2OCCCC[C@@H](C)Oc3ccc(NC(=O)C4CCCCC4)cc3C(=O)N([C@@H](C)CO)C[C@@H]2C)cc1	n	x	n	n	x	x	x	x
CC(C)CC#Cc1ccc2c(c1)O[C@@H](CN(C)CC1CCOCC1)[C@H](C)CN([C@@H](C)CO)S2(=O)=O	n	n	n	n	x	x	x	x
N#C[C@H]1[C@H](c2ccc(C#Cc3ccccc3F)cc2)[C@@H](CO)N1C(=O)C1CCCCC1	n	x	n	n	x	x	x	x
C[C@H]1CN([C@@H](C)CO)C(=O)c2cccc(NS(=O)(=O)c3cccs3)c2O[C@@H]1CN(C)Cc1ccncc1	n	n	n	n	x	x	x	x

Compound activity (PubChem)
